Biological target: T1, Amine oxidase [flavin-containing] A (Homo sapiens, UniProt P21397)
T1 sequence (P21397 whole entry): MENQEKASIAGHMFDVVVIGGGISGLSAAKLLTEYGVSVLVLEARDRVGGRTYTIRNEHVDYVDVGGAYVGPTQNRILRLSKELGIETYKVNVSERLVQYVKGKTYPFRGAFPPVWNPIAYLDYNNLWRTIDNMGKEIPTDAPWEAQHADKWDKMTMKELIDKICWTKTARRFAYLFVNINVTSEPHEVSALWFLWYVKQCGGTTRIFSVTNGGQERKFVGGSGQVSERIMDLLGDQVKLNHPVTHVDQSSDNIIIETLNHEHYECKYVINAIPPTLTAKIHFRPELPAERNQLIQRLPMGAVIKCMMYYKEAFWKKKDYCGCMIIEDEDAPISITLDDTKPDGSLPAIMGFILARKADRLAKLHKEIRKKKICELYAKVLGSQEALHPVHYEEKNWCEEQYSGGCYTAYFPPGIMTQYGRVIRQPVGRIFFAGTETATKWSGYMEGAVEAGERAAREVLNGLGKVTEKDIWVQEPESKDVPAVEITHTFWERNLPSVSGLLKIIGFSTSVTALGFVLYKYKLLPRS
Test: Inhibition of recombinant human MAO-A using kynuramine as substrate after 20 mins by fluorescence assay

Row | SMILES | IC50
1 | C/C(=N/Nc1nc(-c2cccc([N+](=O)[O-])c2)cs1)C1CCCCC1 | 29.1 µM
2 | CCC/C(CC)=N\Nc1nc(-c2cccc([N+](=O)[O-])c2)cs1 | 4.86 µM
3 | CCCC/C(C)=N\Nc1nc(-c2cccc([N+](=O)[O-])c2)cs1 | 6.33 µM
4 | CCC(CC)=NNc1nc(-c2cccc([N+](=O)[O-])c2)cs1 | 24.3 µM
5 | CCC/C(C)=N\Nc1nc(-c2cccc([N+](=O)[O-])c2)cs1 | 38 µM
6 | C/C(CC(C)C)=N/Nc1nc(-c2cccc([N+](=O)[O-])c2)cs1 | 4.41 µM
7 | C/C(=N/Nc1nc(-c2cccc([N+](=O)[O-])c2)cs1)C1CC1 | 2.66 µM
8 | O=[N+]([O-])c1cccc(-c2csc(NN=C3CCCCCCC3)n2)c1 | 1.82 µM
9 | CCCCCC/C(C)=N\Nc1nc(-c2cccc([N+](=O)[O-])c2)cs1 | 10.9 µM

Biological target: T2, Amine oxidase [flavin-containing] B (Homo sapiens, UniProt P27338)
T2 sequence (P27338 whole entry): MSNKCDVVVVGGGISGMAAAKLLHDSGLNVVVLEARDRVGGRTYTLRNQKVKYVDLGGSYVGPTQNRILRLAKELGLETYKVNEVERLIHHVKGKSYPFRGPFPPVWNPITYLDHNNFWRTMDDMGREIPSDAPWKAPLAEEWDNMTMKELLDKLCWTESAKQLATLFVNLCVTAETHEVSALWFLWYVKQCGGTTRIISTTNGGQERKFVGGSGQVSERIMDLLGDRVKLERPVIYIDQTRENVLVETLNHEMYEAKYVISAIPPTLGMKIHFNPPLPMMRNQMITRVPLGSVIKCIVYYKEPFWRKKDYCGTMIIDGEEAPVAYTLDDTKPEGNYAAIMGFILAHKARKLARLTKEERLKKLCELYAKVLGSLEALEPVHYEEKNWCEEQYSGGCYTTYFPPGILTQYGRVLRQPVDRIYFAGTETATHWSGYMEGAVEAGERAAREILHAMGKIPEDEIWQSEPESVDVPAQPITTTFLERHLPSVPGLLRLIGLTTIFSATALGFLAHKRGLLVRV

Row | SMILES | IC50
10 | C/C(=N/Nc1nc(-c2cccc([N+](=O)[O-])c2)cs1)C1CCCCC1 | 0.0072 µM
11 | CCC/C(CC)=N\Nc1nc(-c2cccc([N+](=O)[O-])c2)cs1 | 0.189 µM
12 | CCCC/C(C)=N\Nc1nc(-c2cccc([N+](=O)[O-])c2)cs1 | 0.118 µM
13 | CCC(CC)=NNc1nc(-c2cccc([N+](=O)[O-])c2)cs1 | 0.053 µM
14 | CCC/C(C)=N\Nc1nc(-c2cccc([N+](=O)[O-])c2)cs1 | 0.055 µM
15 | C/C(CC(C)C)=N/Nc1nc(-c2cccc([N+](=O)[O-])c2)cs1 | 0.012 µM
16 | C/C(=N/Nc1nc(-c2cccc([N+](=O)[O-])c2)cs1)C1CC1 | 0.0053 µM
17 | O=[N+]([O-])c1cccc(-c2csc(NN=C3CCCCCCC3)n2)c1 | 0.01 µM
18 | CCCCCC/C(C)=N\Nc1nc(-c2cccc([N+](=O)[O-])c2)cs1 | 0.626 µM

Biological target: T2, Amine oxidase [flavin-containing] B
Test: Reversible inhibition of recombinant human MAO-B assessed as residual activity at 4 times IC50 using kynuramine as substrate pre-incubated for 15 mins followed by 2 fold dilution of compound for 24 hrs and subsequent substrate addition measured after 20 mins by fluorescence assay relative to control

Row | SMILES | Activity
19 | C/C(=N/Nc1nc(-c2cccc([N+](=O)[O-])c2)cs1)C1CC1 | 91%

Biological target: T2, Amine oxidase [flavin-containing] B
Test: Competitive inhibition of recombinant human MAO-B using kynuramine as substrate pre-incubated for 15 mins followed by 2 fold compound dilution for 24 hrs and subsequent substrate addition measured after 20 mins by Lineweaver-Burk plot analysis
Outline: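 20 min at 37 °C, NaOH stop, 4-hydroxyquinoline fluorescence read. Six Lineweaver-Burk plots; Ki from x-intercept of slope versus inhibitor concentration.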

Row | SMILES | Ki
20 | C/C(=N/Nc1nc(-c2cccc([N+](=O)[O-])c2)cs1)C1CC1 | 0.0073 µM

Biological target: Cholinesterase (Equus caballus) (UniProt P81908)
Test: Inhibition of horse serum BuChE at 3 uM using butyrylthiocholine iodide as substrate preincubated for 15 mins followed by substrate addition measured after 10 mins by spectrophotometry based-Ellman's method

Sequence of Cholinesterase (Equus caballus) (P81908 whole entry): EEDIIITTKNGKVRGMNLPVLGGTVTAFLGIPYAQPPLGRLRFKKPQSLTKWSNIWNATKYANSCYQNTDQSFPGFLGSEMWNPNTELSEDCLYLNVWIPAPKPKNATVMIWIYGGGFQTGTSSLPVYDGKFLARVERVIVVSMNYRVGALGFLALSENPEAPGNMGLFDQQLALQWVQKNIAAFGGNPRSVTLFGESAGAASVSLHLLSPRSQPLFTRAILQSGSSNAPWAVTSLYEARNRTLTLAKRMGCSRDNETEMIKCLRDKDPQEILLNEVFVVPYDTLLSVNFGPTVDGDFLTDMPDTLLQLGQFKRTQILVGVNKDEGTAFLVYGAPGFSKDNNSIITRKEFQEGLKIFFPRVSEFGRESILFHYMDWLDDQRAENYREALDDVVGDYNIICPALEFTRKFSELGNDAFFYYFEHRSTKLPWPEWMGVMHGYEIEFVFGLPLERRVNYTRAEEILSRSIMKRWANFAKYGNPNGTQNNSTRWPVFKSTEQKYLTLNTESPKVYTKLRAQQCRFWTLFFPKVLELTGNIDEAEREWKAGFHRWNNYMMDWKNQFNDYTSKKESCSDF

Row | SMILES | inhibition
21 | C/C(=N/Nc1nc(-c2cccc([N+](=O)[O-])c2)cs1)C1CCCCC1 | 6.22%
22 | CCC/C(CC)=N\Nc1nc(-c2cccc([N+](=O)[O-])c2)cs1 | 11%
23 | CCCC/C(C)=N\Nc1nc(-c2cccc([N+](=O)[O-])c2)cs1 | 11.3%
24 | CCC(CC)=NNc1nc(-c2cccc([N+](=O)[O-])c2)cs1 | 7.45%
25 | CCC/C(C)=N\Nc1nc(-c2cccc([N+](=O)[O-])c2)cs1 | 5.16%
26 | C/C(CC(C)C)=N/Nc1nc(-c2cccc([N+](=O)[O-])c2)cs1 | 8.98%
27 | C/C(=N/Nc1nc(-c2cccc([N+](=O)[O-])c2)cs1)C1CC1 | 12.8%
28 | O=[N+]([O-])c1cccc(-c2csc(NN=C3CCCCCCC3)n2)c1 | 7.64%
29 | CCCCCC/C(C)=N\Nc1nc(-c2cccc([N+](=O)[O-])c2)cs1 | 9.54%

Test system: not listed separately
Test: Antioxidant activity assessed as total antioxidant capacity after 90 mins by phosphomolybdenum method
Format: functional
Outline: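 Sample combined with reagent of 0.6 M sulphuric acid, 28 mM sodium phosphate and 4 mM ammonium molybdate; heated 90 min at 95 °C, absorbance at 695 nm. EC50 = concentration giving absorbance 0.5; trolox as reference.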

Row | SMILES | EC50
30 | C/C(=N/Nc1nc(-c2cccc([N+](=O)[O-])c2)cs1)C1CCCCC1 | 1190 µM
31 | CCC/C(CC)=N\Nc1nc(-c2cccc([N+](=O)[O-])c2)cs1 | 1250 µM
32 | CCCC/C(C)=N\Nc1nc(-c2cccc([N+](=O)[O-])c2)cs1 | 1460 µM
33 | CCC(CC)=NNc1nc(-c2cccc([N+](=O)[O-])c2)cs1 | 1100 µM
34 | CCC/C(C)=N\Nc1nc(-c2cccc([N+](=O)[O-])c2)cs1 | 1200 µM
35 | C/C(CC(C)C)=N/Nc1nc(-c2cccc([N+](=O)[O-])c2)cs1 | 1130 µM
36 | C/C(=N/Nc1nc(-c2cccc([N+](=O)[O-])c2)cs1)C1CC1 | 1470 µM
37 | O=[N+]([O-])c1cccc(-c2csc(NN=C3CCCCCCC3)n2)c1 | 1220 µM
38 | CCCCCC/C(C)=N\Nc1nc(-c2cccc([N+](=O)[O-])c2)cs1 | 1240 µM

Test system: not listed separately
Test: Antioxidant activity assessed as ferric ion reducing activity using Fe3+-TPTZ after 30 mins by FRAP assay
Format: functional
Outline: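 FRAP reagent: acetate buffer (0.3 M, pH 3.6), TPTZ (10 mM) in 40 mM HCl and FeCl3 (20 mM), 10:1:1 v/v/v. Sample added, 30 min at room temperature, absorbance at 593 nm. Expressed as EC50.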

Row | SMILES | EC50
39 | C/C(=N/Nc1nc(-c2cccc([N+](=O)[O-])c2)cs1)C1CCCCC1 | 670 µM
40 | CCC/C(CC)=N\Nc1nc(-c2cccc([N+](=O)[O-])c2)cs1 | 390 µM
41 | CCCC/C(C)=N\Nc1nc(-c2cccc([N+](=O)[O-])c2)cs1 | 370 µM
42 | CCC(CC)=NNc1nc(-c2cccc([N+](=O)[O-])c2)cs1 | 340 µM
43 | CCC/C(C)=N\Nc1nc(-c2cccc([N+](=O)[O-])c2)cs1 | 450 µM
44 | C/C(CC(C)C)=N/Nc1nc(-c2cccc([N+](=O)[O-])c2)cs1 | 420 µM
45 | C/C(=N/Nc1nc(-c2cccc([N+](=O)[O-])c2)cs1)C1CC1 | 470 µM
46 | O=[N+]([O-])c1cccc(-c2csc(NN=C3CCCCCCC3)n2)c1 | 390 µM
47 | CCCCCC/C(C)=N\Nc1nc(-c2cccc([N+](=O)[O-])c2)cs1 | 390 µM

Test system: not listed separately
Test: Antioxidant activity assessed as cupric ion reducing activity after 30 mins by CUPRAC assay
Format: functional
Outline: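 Sample mixed with CuCl2 (10 mM), neocuproine (7.5 mM) and NH4Ac buffer (1 M, pH 7.0) stock reagents; blank lacks CuCl2. Absorbance at 450 nm after 30 min at room temperature, blank subtracted. Expressed as EC50.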

Row | SMILES | EC50
48 | C/C(=N/Nc1nc(-c2cccc([N+](=O)[O-])c2)cs1)C1CCCCC1 | 610 µM
49 | CCC/C(CC)=N\Nc1nc(-c2cccc([N+](=O)[O-])c2)cs1 | 530 µM
50 | CCCC/C(C)=N\Nc1nc(-c2cccc([N+](=O)[O-])c2)cs1 | 520 µM
51 | CCC(CC)=NNc1nc(-c2cccc([N+](=O)[O-])c2)cs1 | 460 µM
52 | CCC/C(C)=N\Nc1nc(-c2cccc([N+](=O)[O-])c2)cs1 | 550 µM
53 | C/C(CC(C)C)=N/Nc1nc(-c2cccc([N+](=O)[O-])c2)cs1 | 570 µM
54 | C/C(=N/Nc1nc(-c2cccc([N+](=O)[O-])c2)cs1)C1CC1 | 530 µM
55 | O=[N+]([O-])c1cccc(-c2csc(NN=C3CCCCCCC3)n2)c1 | 440 µM
56 | CCCCCC/C(C)=N\Nc1nc(-c2cccc([N+](=O)[O-])c2)cs1 | 530 µM

Test system: not listed separately
Test: Antioxidant activity assessed as DPPH radical scavenging activity after 30 mins
Format: functional
Outline: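 Sample added to 0.004% DPPH in methanol, kept 30 min in the dark at room temperature, absorbance read at 517 nm. IC50 taken as the concentration scavenging 50% of DPPH radicals; trolox as reference.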

Row | SMILES | IC50
57 | C/C(=N/Nc1nc(-c2cccc([N+](=O)[O-])c2)cs1)C1CCCCC1 | 1350 µM
58 | CCC/C(CC)=N\Nc1nc(-c2cccc([N+](=O)[O-])c2)cs1 | 1230 µM
59 | CCCC/C(C)=N\Nc1nc(-c2cccc([N+](=O)[O-])c2)cs1 | 1180 µM
60 | CCC(CC)=NNc1nc(-c2cccc([N+](=O)[O-])c2)cs1 | 1130 µM
61 | CCC/C(C)=N\Nc1nc(-c2cccc([N+](=O)[O-])c2)cs1 | 1200 µM
62 | C/C(CC(C)C)=N/Nc1nc(-c2cccc([N+](=O)[O-])c2)cs1 | 1350 µM
63 | C/C(=N/Nc1nc(-c2cccc([N+](=O)[O-])c2)cs1)C1CC1 | 1260 µM
64 | O=[N+]([O-])c1cccc(-c2csc(NN=C3CCCCCCC3)n2)c1 | 1280 µM
65 | CCCCCC/C(C)=N\Nc1nc(-c2cccc([N+](=O)[O-])c2)cs1 | 1150 µM

Test system: not listed separately
Test: Antioxidant activity assessed as ABTS radical scavenging activity measured after 12 to 16 hrs
Format: functional
Outline: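 ABTS radical cation generated from 7 mM ABTS with 2.45 mM potassium persulphate, 12-16 h dark at room temperature, then diluted with methanol to A734 0.700 ± 0.02. Sample mixed with ABTS solution, 30 min at room temperature, absorbance read at 734 nm. IC50 = concentration scavenging 50% of radicals; trolox reference.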

Row | SMILES | IC50
66 | C/C(=N/Nc1nc(-c2cccc([N+](=O)[O-])c2)cs1)C1CCCCC1 | 1050 µM
67 | CCC/C(CC)=N\Nc1nc(-c2cccc([N+](=O)[O-])c2)cs1 | 1040 µM
68 | CCCC/C(C)=N\Nc1nc(-c2cccc([N+](=O)[O-])c2)cs1 | 1060 µM
69 | CCC(CC)=NNc1nc(-c2cccc([N+](=O)[O-])c2)cs1 | 1040 µM
70 | CCC/C(C)=N\Nc1nc(-c2cccc([N+](=O)[O-])c2)cs1 | 1040 µM
71 | C/C(CC(C)C)=N/Nc1nc(-c2cccc([N+](=O)[O-])c2)cs1 | 1050 µM
72 | C/C(=N/Nc1nc(-c2cccc([N+](=O)[O-])c2)cs1)C1CC1 | 1060 µM
73 | O=[N+]([O-])c1cccc(-c2csc(NN=C3CCCCCCC3)n2)c1 | 1090 µM
74 | CCCCCC/C(C)=N\Nc1nc(-c2cccc([N+](=O)[O-])c2)cs1 | 1110 µM

Biological target: T2, Amine oxidase [flavin-containing] B
Test: Inhibition of recombinant human MAO-B assessed as residual activity at 4 times IC50 using kynuramine as substrate pre-incubated for 15 mins substrate addition measured after 20 mins by fluorescence assay relative to control

Row | SMILES | Activity
75 | C/C(=N/Nc1nc(-c2cccc([N+](=O)[O-])c2)cs1)C1CC1 | 46%

— ChEMBL document CHEMBL4138155, “Design, synthesis and biochemical evaluation of novel multi-target inhibitors as potential anti-Parkinson agents” (Eur J Med Chem, 2018)
